Experimental data from article PMC10692386 (Acta Pharmaceutica Sinica. B, 2023).

What was measured:
[1] = test system: HIV-1 mutant E138K; assay: Anti-HIV-1 efficacy against mutant E138K in MT-4 cells; format: cell-based; conditions: Human immunodeficiency virus 1, MT4, read-out: EC50 E138K
In short: (§1)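 MT-4 cells were infected with HIV-1 RT mutant strains. EC50 was the concentration giving 50% protection against viral cytopathicity, averaged from at least three independent experiments. Cytotoxicity in mock-infected cultures was read by MTT.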

[2] = test system: HIV-1 mutant L100I; assay: Anti-HIV-1 efficacy against mutant L100I in MT-4 cells; format: cell-based; conditions: Human immunodeficiency virus 1, MT4, read-out: EC50 L100I
In short: as §1

[3] = test system: HIV-1 mutant K103N + Y181C; assay: Anti-HIV-1 efficacy against mutant K103N + Y181C in MT-4 cells; format: cell-based; conditions: Human immunodeficiency virus 1, MT4, read-out: EC50 K103N + Y181C
In short: as §1

[4] = test system: WT HIV-1; assay: Anti-HIV-1 activity in MT-4 cells infected with HIV-1; format: cell-based; conditions: for EC50: Human immunodeficiency virus 1, MT4; for SI: selectivity index, the ratio of CC50/EC50, WT HIV-1
[5] = Cytotoxicity in mock-infected MT-4 cell cultures; format: cell-based; conditions: human, mock-infected MT-4 cells
[6] = molecular target: WT HIV-1 RT (Human immunodeficiency virus type 1 group M subtype B, UniProt P03366); assay: Inhibition of WT HIV-1 RT; format: biochemical
[7] = test system: HIV-1 mutant K103N; assay: Anti-HIV-1 efficacy against mutant K103N in MT-4 cells; format: cell-based; conditions: Human immunodeficiency virus 1, MT4, read-out: EC50 K103N
In short: as §1

[8] = test system: HIV-1 mutant Y188L; assay: Anti-HIV-1 efficacy against mutant Y188L in MT-4 cells; format: cell-based; conditions: Human immunodeficiency virus 1, MT4, read-out: EC50 Y188L
In short: as §1

[9] = test system: HIV-1 mutant Y181C; assay: Anti-HIV-1 efficacy against mutant Y181C in MT-4 cells; format: cell-based; conditions: Human immunodeficiency virus 1, MT4, read-out: EC50 Y181C
In short: as §1

[10] = molecular target: CYP2D6 (Homo sapiens, UniProt P10635); assay: Cytochrome P450 inhibition assay, CYP2D6; format: in vitro ADME
Chain of CYP2D6 (P10635 whole entry): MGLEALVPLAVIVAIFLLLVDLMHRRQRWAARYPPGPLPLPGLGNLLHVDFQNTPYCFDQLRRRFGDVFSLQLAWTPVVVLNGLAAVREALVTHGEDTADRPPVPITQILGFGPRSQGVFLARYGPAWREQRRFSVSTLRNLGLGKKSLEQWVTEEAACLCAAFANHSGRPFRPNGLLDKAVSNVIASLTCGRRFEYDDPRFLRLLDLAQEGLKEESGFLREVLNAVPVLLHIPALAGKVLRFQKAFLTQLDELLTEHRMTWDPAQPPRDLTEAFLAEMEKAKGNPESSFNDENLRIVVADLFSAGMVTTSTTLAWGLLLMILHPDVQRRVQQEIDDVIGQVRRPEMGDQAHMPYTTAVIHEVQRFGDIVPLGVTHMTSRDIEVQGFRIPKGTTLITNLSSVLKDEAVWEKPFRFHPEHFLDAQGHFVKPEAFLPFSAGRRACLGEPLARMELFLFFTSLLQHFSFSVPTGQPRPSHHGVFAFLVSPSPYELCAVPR

## Cn1c(Cn2ccc(C(F)(F)F)c(Oc3cncc(Cl)c3)c2=O)n[nH]c1=O [7a]
[1]
  EC50: 0.61 ± 0.04 µM
[2]
  EC50: 0.93 ± 0.51 µM
[3]
  EC50: 18.3 ± 11.4 µM
[4]
  EC50: 0.55 ± 0.23 µM
  SI: >563
[5]
  CC50: > 311 µM
[6]
  IC50: 1.14 ± 0.043 µM
[7]
  EC50: 1.22 ± 0.56 µM
[8]
  EC50: 122 ± 62.1 µM
[9]
  EC50: 1.79 ± 0.58 µM

## Cc1cc(Oc2c(C(F)(F)F)ccn(Cc3n[nH]c(=O)n3C)c2=O)c2cccc(F)c2n1 [7aa]
[4]
  EC50: > 220 µM
  SI: <1
[5]
  CC50: 220 ± 44.4 µM

## Cc1cc(Oc2c(C(F)(F)F)ccn(Cc3n[nH]c(=O)n3C)c2=O)c2cccc(C)c2n1 [7ac]
[4]
  EC50: > 151 µM
  SI: <1
[5]
  CC50: 151 ± 27.9 µM

## Cc1cc(Oc2c(C(F)(F)F)ccn(Cc3n[nH]c(=O)n3C)c2=O)c2cc(F)c(Cl)cc2n1 [7ae]
[4]
  EC50: 11.7 ± 9.1 µM
  SI: 7.92
[5]
  CC50: 92.9 ± 44 µM

## Cc1cc(Oc2c(C(F)(F)F)ccn(Cc3n[nH]c(=O)n3C)c2=O)c2c(Cl)c(F)ccc2n1 [7af]
[4]
  EC50: 33.3 ± 9.61 µM
  SI: 2.45
[5]
  CC50: 81.5 ± 11.7 µM

## Cn1c(Cn2ccc(C(F)(F)F)c(Oc3cnc4ccccc4c3)c2=O)n[nH]c1=O [7ag]
[4]
  EC50: > 250 µM
  SI: >1
[5]
  CC50: > 250 µM

## Cn1c(Cn2ccc(C(F)(F)F)c(Oc3ccc4ncccc4c3)c2=O)n[nH]c1=O [7ah]
[4]
  EC50: 252 ± 5.75 µM
  SI: >1
[5]
  CC50: > 299 µM

## Cn1c(Cn2ccc(C(F)(F)F)c(Oc3ccc4cnccc4c3)c2=O)n[nH]c1=O [7ai]
[4]
  EC50: 11.2 ± 2.83 µM
  SI: >27
[5]
  CC50: > 299 µM

## Cn1c(Cn2ccc(C(F)(F)F)c(Oc3cc(Cl)c4ncccc4c3)c2=O)n[nH]c1=O [7ak]
[4]
  EC50: > 192 µM
  SI: <1
[5]
  CC50: 192 ± 42.9 µM

## Cn1c(Cn2ccc(C(F)(F)F)c(Oc3ccc4nc(Cl)ccc4c3)c2=O)n[nH]c1=O [7al]
[4]
  EC50: 46.7 ± 12.5 µM
  SI: 3.68
[5]
  CC50: 172 ± 44.9 µM

## Cn1c(Cn2ccc(C(F)(F)F)c(Oc3ccc4cccnc4c3Br)c2=O)n[nH]c1=O [7am]
[4]
  EC50: > 164 µM
  SI: <1
[5]
  CC50: 164 ± 25.5 µM

## Cn1c(Cn2ccc(C(F)(F)F)c(Oc3cccnc3Cl)c2=O)n[nH]c1=O [7b]
[4]
  EC50: 4.27 ± 0.75 µM
  SI: 67.97
[5]
  CC50: 290 ± 24.1 µM

## Cn1c(Cn2ccc(C(F)(F)F)c(Oc3ccc(Cl)nc3)c2=O)n[nH]c1=O [7c]
[4]
  EC50: 35.6 ± 10.3 µM
  SI: >9
[5]
  CC50: > 311 µM

## Cn1c(Cn2ccc(C(F)(F)F)c(Oc3cnc(Cl)c(Cl)c3)c2=O)n[nH]c1=O [7d]
[4]
  EC50: 2.02 ± 0.88 µM
  SI: 122.98
[5]
  CC50: 248 ± 28.2 µM

## Cn1c(Cn2ccc(C(F)(F)F)c(Oc3cncc(Br)c3)c2=O)n[nH]c1=O [7e]
[1]
  EC50: 0.62 ± 0.22 µM
[2]
  EC50: 0.68 ± 0.22 µM
[3]
  EC50: 12.3 ± 8.12 µM
[4]
  EC50: 0.49 ± 0.12 µM
  SI: >573
[5]
  CC50: > 280 µM
[6]
  IC50: 0.74 ± 0.03 µM
[7]
  EC50: 0.95 ± 0.27 µM
[8]
  EC50: 39 ± 5.33 µM
[9]
  EC50: 0.85 ± 0.15 µM

## Cn1c(Cn2ccc(C(F)(F)F)c(Oc3cccnc3Br)c2=O)n[nH]c1=O [7f]
[4]
  EC50: 4.44 ± 0.94 µM
  SI: 61.07
[5]
  CC50: 270.9 ± 1.77 µM

## Cn1c(Cn2ccc(C(F)(F)F)c(Oc3ccc(Br)nc3)c2=O)n[nH]c1=O [7g]
[4]
  EC50: 197 ± 58.9 µM
  SI: >1
[5]
  CC50: > 280 µM

## Cc1cncc(Oc2c(C(F)(F)F)ccn(Cc3n[nH]c(=O)n3C)c2=O)c1 [7h]
[1]
  EC50: 0.77 ± 0.04 µM
[2]
  EC50: 0.55 ± 0.33 µM
[3]
  EC50: 16.1 ± 7.33 µM
[4]
  EC50: 0.53 ± 0.16 µM
  SI: >616
[5]
  CC50: > 328 µM
[6]
  IC50: 1.03 ± 0.14 µM
[7]
  EC50: 1.2 ± 0.18 µM
[8]
  EC50: 196 ± 12.1 µM
[9]
  EC50: 1.78 ± 0.1 µM

## Cc1ncccc1Oc1c(C(F)(F)F)ccn(Cc2n[nH]c(=O)n2C)c1=O [7i]
[4]
  EC50: 6.76 ± 1.07 µM
  SI: >49
[5]
  CC50: > 328 µM

## Cc1ccc(Oc2c(C(F)(F)F)ccn(Cc3n[nH]c(=O)n3C)c2=O)cn1 [7j]
[4]
  EC50: 21.1 ± 5 µM
[5]
  CC50: > 328 µM

## Cc1ccncc1Oc1c(C(F)(F)F)ccn(Cc2n[nH]c(=O)n2C)c1=O [7k]
[4]
  EC50: 1.53 ± 0.25 µM
  SI: >214
[5]
  CC50: > 328 µM

## Cc1ccc(Oc2c(C(F)(F)F)ccn(Cc3n[nH]c(=O)n3C)c2=O)c(Br)n1 [7l]
[4]
  EC50: > 250 µM
  SI: <1
[5]
  CC50: 253 ± 16.8 µM

## Cc1ccc(Oc2c(C(F)(F)F)ccn(Cc3n[nH]c(=O)n3C)c2=O)c(C)n1 [7m]
[4]
  EC50: > 250 µM
  SI: <1
[5]
  CC50: > 250 µM

## CCc1nc(C)ccc1Oc1c(C(F)(F)F)ccn(Cc2n[nH]c(=O)n2C)c1=O [7n]
[4]
  EC50: > 250 µM
[5]
  CC50: 299 ± 3.74 µM

## Cc1cc(Oc2c(C(F)(F)F)ccn(Cc3n[nH]c(=O)n3C)c2=O)cnc1Br [7o]
[4]
  EC50: 1.27 ± 0.36 µM
  SI: >214
[5]
  CC50: > 272 µM

## Cc1cc(Oc2c(C(F)(F)F)ccn(Cc3n[nH]c(=O)n3C)c2=O)cnc1F [7p]
[4]
  EC50: 1.46 ± 0.54 µM
[5]
  CC50: > 250 µM

## COc1cncc(Oc2c(C(F)(F)F)ccn(Cc3n[nH]c(=O)n3C)c2=O)c1 [7q]
[4]
  EC50: 7.33 ± 5.03 µM
  SI: >43
[5]
  CC50: > 250 µM

## Cn1c(Cn2ccc(C(F)(F)F)c(Oc3ccc(C(F)(F)F)nc3)c2=O)n[nH]c1=O [7r]
[4]
  EC50: > 250 µM
  SI: >1
[5]
  CC50: > 250 µM

## Cn1c(Cn2ccc(C(F)(F)F)c(Oc3cccnc3)c2=O)n[nH]c1=O [7s]
[4]
  EC50: 1.22 ± 0.24 µM
  SI: >278
[5]
  CC50: > 367 µM

## Cc1ncc(Oc2c(C(F)(F)F)ccn(Cc3n[nH]c(=O)n3C)c2=O)cn1 [7t]
[4]
  EC50: > 250 µM
  SI: >1
[5]
  CC50: > 250 µM

## Cn1c(Cn2ccc(C(F)(F)F)c(Oc3cncc4ccccc34)c2=O)n[nH]c1=O [7u]
[1]
  EC50: 0.9 ± 0.29 µM
[2]
  EC50: 0.5 ± 0.22 µM
[3]
  EC50: 34 ± 13 µM
[4]
  EC50: 0.89 ± 0.23 µM
  SI: 309.52
[5]
  CC50: 277 ± 10.1 µM
[6]
  IC50: 4.38 ± 0.35 µM
[7]
  EC50: 3.01 ± 1.42 µM
[8]
  EC50: > 250 µM
[9]
  EC50: 1.56 ± 0.49 µM

## Cn1c(Cn2ccc(C(F)(F)F)c(Oc3cccc4ncccc34)c2=O)n[nH]c1=O [7v]
[4]
  EC50: 4.48 ± 1.24 µM
  SI: 62.10
[5]
  CC50: 278 ± 18.6 µM

## Cn1c(Cn2ccc(C(F)(F)F)c(Oc3cccc4ccncc34)c2=O)n[nH]c1=O [7x]
[4]
  EC50: 1.23 ± 0.28 µM
  SI: >244
[5]
  CC50: > 299 µM

## Cn1c(Cn2ccc(C(F)(F)F)c(Oc3cccc4nccnc34)c2=O)n[nH]c1=O [7y]
[4]
  EC50: 8.07 ± 1.41 µM
  SI: 27.30
[5]
  CC50: 220 ± 35.5 µM

## Cc1cc(Oc2c(C(F)(F)F)ccn(Cc3n[nH]c(=O)n3C)c2=O)c2ccccc2n1 [7z]
[4]
  EC50: > 233 µM
  SI: <1
[5]
  CC50: 233 ± 32.1 µM

## Cn1c(Cn2ccc(C(F)(F)F)c(Oc3cc(Cl)cc(C#N)c3)c2=O)n[nH]c1=O [DOR, doravirine, reference compound]
[1]
  EC50: 0.0075 ± 0.0026 µM
[2]
  EC50: 0.0066 ± 0.0017 µM
[3]
  EC50: 0.142 ± 0.057 µM
[4]
  EC50: 0.013 ± 0.004 µM
[5]
  CC50: 293.24 ± 0.17 µM
[6]
  IC50: 0.044 ± 0.005 µM
[7]
  EC50: 0.042 ± 0.0013 µM
[8]
  EC50: 0.5 ± 0.15 µM
[9]
  EC50: 0.025 ± 0.0023 µM

## COc1ccc2c(c1)[C@]13CCCC[C@@H]1[C@H](C2)N(C)CC3 [Dextromethorphan, reference compound]
[10]
  IC50: 0.0482 µM

## Cc1cc(C#N)cc(C)c1Oc1nc(Nc2ccc(C#N)cc2)nc(N)c1Br [ETR, etravirine, reference compound]
[1]
  EC50: 0.006 ± 0.001 µM
[2]
  EC50: 0.006 ± 0.004 µM
[3]
  EC50: 0.031 ± 0.009 µM
[4]
  EC50: 0.0029 ± 0.002 µM
  SI: >1600
[5]
  CC50: > 4.6 µM
[7]
  EC50: 0.002 µM
[8]
  EC50: 0.018 ± 0.008 µM
[9]
  EC50: 0.019 ± 0.009 µM
